In paper PMC12124217 (RSC Medicinal Chemistry, 2025):

Legend:
[1] = cited from earlier work
[2] = Phase-solubility study of tcyDTDO with BCD; assay type: physicochemical; conditions: BCD with saturated tcyDTDO, 25.0 °C
[3] = test system: MDA-MB-468 (EGFR+) cells; experiment: MTT cell viability assay; assay type: cell-based; conditions: neat CD, up to concentrations as high as 100 μM
Method in brief: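 MDA-MB-468 cells were treated with test compound alone or as cyclodextrin complexes, then read out by MTT. Complex stocks were made by shake-flask and passed through a 0.45 μm filter. […] Values are the mean of 10 replicates ± standard deviation.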

[4] = advertised; ref Millipore Sigma; cited from earlier work

| Compound | Cavity volume, literature [1] | Highest achievable concentration of CD in solution [2] | Effect on cell viability [3] | Solubility in water [4] |
| --- | --- | --- | --- | --- |
| OC[C@H]1O[C@@H]2O[C@H]3[C@H](O)[C@@H](O)[C@@H](O[C@H]4[C@H](O)[C@@H](O)[C@@H](O[C@H]5[C@H](O)[C@@H](O)[C@@H](O[C@H]6[C@H](O)[C@@H](O)[C@@H](O[C@H]7[C@H](O)[C@@H](O)[C@@H](O[C@H]8[C@H](O)[C@@H](O)[C@@H](O[C@H]1[C@H](O)[C@H]2O)O[C@@H]8CO)O[C@@H]7CO)O[C@@H]6CO)O[C@@H]5CO)O[C@@H]4CO)O[C@@H]3CO [BCD, beta-cyclodextrin] | 262 Å^3 | 4.43 mM | did not have any significant adverse effect on cell viability |  |
| CC(O)COC[C@H]1O[C@@H]2O[C@H]3[C@H](O)[C@@H](O)[C@@H](O[C@H]4[C@H](O)[C@@H](O)[C@@H](O[C@H]5[C@H](O)[C@@H](O)[C@@H](O[C@H]6[C@H](O)[C@@H](O)[C@@H](O[C@H]7[C@H](O)[C@@H](O)[C@@H](O[C@H]8[C@H](O)[C@@H](O)[C@@H](O[C@H]1[C@H](O)[C@H]2O)O[C@@H]8COCC(C)O)O[C@@H]7COCC(C)O)O[C@@H]6COCC(C)O)O[C@@H]5COCC(C)O)O[C@@H]4COCC(C)O)O[C@@H]3COCC(C)O (stereo partly drawn) [HPB, 2-hydroxypropyl-beta-cyclodextrin] |  |  | did not have any significant adverse effect on cell viability | roughly 45 g per 100 mL |
